High-throughput results from PubChem.
SKN-1 inh = inhibitors of C. elegans SKN-1. C. elegans VP596 Pgst-4::GFP/RFP ratio, acrylamide-induced, 24 h. inhibition, % at 21.8 µM. actives 0.49% (n = 360,000). AID 624304;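 active = interference check ratio from 0.5 to 1.5 plus GFP to RFP signal ratio inhibition reaching or exceeding a fixed threshold, cut at about 30% in these data, passing the limit was not always enough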
proKLK7 act = activates the human kallikrein-7 zymogen; P49862; purified proKLK7, EDANS-DABCYL substrate fluorescence; 100% is mature enzyme control, 0% vehicle; activation, % at 7 µM; actives 0.9% (n = 370,000); AID 652039;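 active = activation above the mean of all tested compounds plus 3 SD, computed per campaign excluding outliers beyond control limits, cut at about 13% in these data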
DDE Tn6 FP inh = disrupts Tn6 cyclic peptide binding to fibrin D-Dimer-E complex. Fibrin DD(E) TRITC-Tn6 fluorescence polarization displacement. P02675. actives 0.21% (n = 370,000). inhibition, % at 8.3 µM;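 active = inhibition above a per-campaign cutoff: mean of compounds within control limits plus 3 SD, cut at about 15% in these data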;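 also: 0% = median of all compound wells on the plate and 100% = blocking peptide control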
DDE Tn7 FP inh = DD(E)-Tn7 binding inhibition, primary FP screen | P02675 | FP displacement of FITC-Tn7 peptide from fibrin DD(E); 0% = median of compound wells per plate | inhibition, % at 8.3 µM | actives 0.13% (n = 370,000);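 active = inhibition above the mean of compounds falling within the control limits plus 3 SD of them, cut at about 14% in these data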;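 also: 0% = plate median of compound wells and 100% = 10 µM Aha-Tn7 peptide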
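Assay system: human fibrin DD(E). Input: DD(E) 2 µM final. Medium: Tris buffer with calcium and detergent, pH 7.8. Compound dosing: single point at 8.3 µM. Timing: 10 min plus 3 h, room temperature. Technique: fluorescence polarization of the labelled Tn7 tracer. Read-out: percent inhibition. Replicates: singlicate testing.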
Neddyl block = blocks human cullin neddylation; AID 651699; calls only at 25 µM; TR-FRET cullin neddylation, biochemical; P61081+Q13564; actives 0.58% (n = 360,000); in the data active = inhibition above about 36%
Target sequence (P61081 whole entry, looked up): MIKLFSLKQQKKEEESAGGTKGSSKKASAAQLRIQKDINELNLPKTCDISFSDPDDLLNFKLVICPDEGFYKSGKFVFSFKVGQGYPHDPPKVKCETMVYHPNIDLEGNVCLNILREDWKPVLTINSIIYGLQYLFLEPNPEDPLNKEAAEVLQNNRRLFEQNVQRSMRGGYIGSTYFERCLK
Target sequence (Q13564 whole entry, looked up): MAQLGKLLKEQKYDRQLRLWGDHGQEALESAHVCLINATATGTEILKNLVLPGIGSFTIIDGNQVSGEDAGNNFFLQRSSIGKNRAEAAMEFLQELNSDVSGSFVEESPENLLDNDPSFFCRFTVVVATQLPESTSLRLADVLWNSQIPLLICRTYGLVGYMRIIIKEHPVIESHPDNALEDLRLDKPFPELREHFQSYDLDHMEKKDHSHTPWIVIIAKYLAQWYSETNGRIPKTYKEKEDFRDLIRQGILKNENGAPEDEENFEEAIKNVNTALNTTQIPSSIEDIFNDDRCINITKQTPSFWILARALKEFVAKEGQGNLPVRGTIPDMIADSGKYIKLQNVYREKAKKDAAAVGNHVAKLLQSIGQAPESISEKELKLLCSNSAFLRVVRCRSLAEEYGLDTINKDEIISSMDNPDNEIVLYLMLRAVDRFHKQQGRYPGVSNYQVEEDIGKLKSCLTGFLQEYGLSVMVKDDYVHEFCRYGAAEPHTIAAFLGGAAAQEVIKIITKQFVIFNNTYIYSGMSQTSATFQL
MT1-MMP act inh = inhibitors of human MT1-MMP activation. HT1080 RFP-PRO-GFP cells, GFP/RFP ratio fluorescence, overnight; percent of plate control window, DMSO zero. GFP/RFP ratio change, % at 20 µM. actives 0.061% (n = 360,000);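 active = GFP/RFP ratio change of at least 30% with cell ATP level not reduced by more than half and red fluorescence within 50% of control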
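Assay system: HT1080 RFP-PRO-GFP cells | Dosing: 20 µM single dose, 1% DMSO | Incubation: Cells overnight before dosing, compound overnight, 37 °C, 5% CO2 | Evaluation: GFP/RFP fluorescence ratio | Control set: DMSO-only wells and HT1080 RFP-L50D-GFP cell wells as references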
proKLK7 act conf = proKLK7 activation, confirmation; shares compounds with proKLK7 act; purified proKLK7, EDANS-DABCYL substrate fluorescence; scaled: vehicle 0, mature enzyme 100; activation, % at 7 µM; actives 68% (n = 3,200); AID 686949;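 active = activation, as change over the incubation, above the mean of all tested compounds plus 3 SD, cut at about 13% in these data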
EDANS-DABCYL int = counter-screen for kallikrein-7 activators: EDANS-DABCYL optical interference | shares compounds with proKLK7 act | EDANS-DABCYL substrate fluorescence interference, no enzyme, 4 h; solvent 0%, active enzyme control 100% | activation, % at 7 µM | actives 80% (n = 3,200);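 active = activation above the all-compound mean plus 3 SD, ignoring values outside control-based bounds, cut at about 4.8% in these data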;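 also: value is the 4 h activation minus the activation read at time zero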
EDANS interf = EDANS fluorescence interference in dose response, no enzyme; AID 720493; shares compounds with proKLK7 act; EDANS-DABCYL peptide fluorescence interference; EC50, µM; actives 20% (n = 250);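 active = compounds that raise the fluorescence signal in this interference counterscreen, with EC50 at or below 10 µM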;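 also: intact quenched peptide substrate alone read at 355 nm excitation and 520 nm emission; signal is fluorescence gain from T0 to T4 after four hours at room temperature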
* hit, by the source's call. Only some compounds are listed: those with a hit (about 2.2% of all), similar ones and a draw of the others.

What do the screens show for `O=C1c2ccccc2NC(c2ccc(F)cc2)N1Cc1ccccc1` (stereo not drawn)?
SKN-1 inh: -5; proKLK7 act: 5; DDE Tn6 FP inh: 2; DDE Tn7 FP inh: -6; MT1-MMP act inh: 1

How did O=C(COc1ccc2ccccc2c1)NCCNC(=O)COc1ccc2ccccc2c1 do in these assays?
SKN-1 inh: -4; proKLK7 act: -1; DDE Tn6 FP inh: 6; DDE Tn7 FP inh: 0; Neddyl block: inactive; MT1-MMP act inh: 2

Results for CCCCNC(=O)COC(=O)c1c2c(nc3ccccc13)/C(=C/c1cccs1)CC2 ?
SKN-1 inh: 9; proKLK7 act: -1; DDE Tn6 FP inh: -1; DDE Tn7 FP inh: 2; MT1-MMP act inh: -6

Results for c1ccc(C2Nc3ccccc3-c3nc4ccccc4n32)cc1 (stereo not drawn) ?
SKN-1 inh: 2; proKLK7 act: 66*; DDE Tn6 FP inh: -4; DDE Tn7 FP inh: 1; MT1-MMP act inh: -2; proKLK7 act conf: 3; EDANS-DABCYL int: 5.4*

Results for CCN(CC)S(=O)(=O)c1cccc2cc(C(=O)O)c(O)cc12 ?
SKN-1 inh: -10; proKLK7 act: 22*; DDE Tn6 FP inh: 8; DDE Tn7 FP inh: 3; MT1-MMP act inh: 5; proKLK7 act conf: 74*; EDANS-DABCYL int: 73*

What do the screens show for `COc1ccc(NC(=O)COC(=O)c2c(NC(C)=O)sc(C)c2C)cc1`?
SKN-1 inh: 7; proKLK7 act: 26*; DDE Tn6 FP inh: -1; DDE Tn7 FP inh: 12; Neddyl block: inactive; MT1-MMP act inh: -7; proKLK7 act conf: -1; EDANS-DABCYL int: -1

How did Cc1cc2nc(-c3ccc(SCc4ccccn4)nc3)[nH]c2cc1C do in these assays?
SKN-1 inh: 3; proKLK7 act: 127*; DDE Tn6 FP inh: 1; DDE Tn7 FP inh: 2; MT1-MMP act inh: -3; proKLK7 act conf: 25*; EDANS-DABCYL int: 16*; EDANS interf: inactive

How did CC(C)NC(=O)c1cc2nc(-c3ccco3)cc(C(F)(F)F)n2n1 do in these assays?
SKN-1 inh: 1; proKLK7 act: 12; DDE Tn6 FP inh: -3; DDE Tn7 FP inh: 3; MT1-MMP act inh: 1

How did COc1cc2c(cc1OC)CN(C(=O)CSc1n[nH]c(N)n1)CC2 do in these assays?
SKN-1 inh: 13; proKLK7 act: 18*; DDE Tn6 FP inh: -6; DDE Tn7 FP inh: 4; Neddyl block: inactive; MT1-MMP act inh: -2; proKLK7 act conf: 3; EDANS-DABCYL int: 1

How did CCCCn1c(=NC(C)=O)c(C#N)cc2c(=O)n3cccc(C)c3nc21 do in these assays?
SKN-1 inh: 12; proKLK7 act: 3; DDE Tn6 FP inh: -2; DDE Tn7 FP inh: -5; MT1-MMP act inh: -2

How did Cc1ccc(-c2nc(NC(=O)c3ccc(S(=O)(=O)N(CCC#N)CCC#N)cc3)sc2-c2ccccc2)cc1 do in these assays?
SKN-1 inh: 12; proKLK7 act: 0; DDE Tn6 FP inh: 1; DDE Tn7 FP inh: -1; Neddyl block: inactive; MT1-MMP act inh: -3

How did N#Cc1cnn2c3c(cnc12)C(=O)N1CCc2ccccc2C1C3 (stereo not drawn) do in these assays?
SKN-1 inh: -9; proKLK7 act: 77*; DDE Tn6 FP inh: 1; DDE Tn7 FP inh: -4; MT1-MMP act inh: -2; proKLK7 act conf: -181; EDANS-DABCYL int: -138
